Active and inactive are the calls of the source.
Experiments:
[1] = test system: A549; assay: Cytotoxicity against human A549 cells assessed as reduction in cell viability by MTS assay; type: functional, cell-based
In short: (§1)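 MTS viability assay. Cells were seeded at 5 × 10^3 per well for 24 h, then exposed to serial dilutions (5, 10, 15, 20, and 50 μM) in medium with 10% FBS and grown for the indicated duration. Controls got DMSO. MTS was added for 1 h at 37 °C and absorbance read at 490 nm. Results are % of control, with IC50 calculated.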

[2] = Cytotoxicity against human CNE1-LMP1 cells assessed as reduction in cell viability by MTS assay; type: functional, cell-based; in short: as §1
[3] = test system: A-375; assay: Cytotoxicity against human A375 cells assessed as reduction in cell viability by MTS assay; type: functional, cell-based; in short: as §1
[4] = test system: MCF7; assay: Cytotoxicity against human MCF7 cells assessed as reduction in cell viability by MTS assay; type: functional, cell-based
[5] = Cytotoxicity against human MGC cells assessed as reduction in cell viability by MTS assay; type: functional, cell-based; in short: as §1
[6] = Cytotoxicity against human EC109 cells assessed as reduction in cell viability by MTS assay; type: functional, cell-based; settings: ECa-109; in short: as §1
[7] = Cytotoxicity against human PANC1 cells assessed as reduction in cell viability by MTS assay; type: functional, cell-based; settings: PANC-1; in short: as §1
[8] = Cytotoxicity against human Hep3B2 cells assessed as reduction in cell viability by MTS assay; type: functional, cell-based, Hep 3B2; settings: Hep3B; in short: as §1
[9] = test system: HaCaT; assay: Cytotoxicity against human HaCaT cells assessed as reduction in cell viability by MTS assay; type: cell-based; in short: as §1
[10] = Cytotoxicity against mouse NIH/3T3 cells assessed as reduction in cell viability by MTS assay; type: cell-based; settings: NIH3T3; in short: as §1
[11] = test system: MCF7; assay: Reduction in glucose uptake in human MCF7 cells assessed per 10^5 cells at 20 uM incubated for 12 hrs (reference value: 5.6 nM/hr/10^5 cells); type: functional
In short: (§2)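 Cells were seeded and after 24 h switched to fresh medium with 10% FBS, with or without 20 μM compound. After 12 h, supernatant glucose and lactate were measured on an automatic biochemistry analyzer. Cell numbers were counted in parallel by MTS. Rates (nmol/h/10^5 cells) were computed as the difference from blank medium divided by 12 h and by cell number. LY294002 served as positive control.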

[12] = test system: MCF7; assay: Reduction in lactate secretion in human MCF7 cells assessed per 10^5 cells at 20 uM incubated for 12 hrs; type: functional; in short: as §2
[13] = test system: HaCaT; assay: Toxicity in human HaCaT cells assessed as reduction in glucose uptake per 10^5 cells at 20 uM incubated for 12 hrs; type: cell-based; in short: as §2
[14] = test system: HaCaT; assay: Toxicity in human HaCaT cells assessed as reduction in lactate secretion per 10^5 cells at 20 uM incubated for 12 hrs; type: cell-based; in short: as §2
[15] = test system: MCF7; assay: Reduction in ATP generation in human MCF7 cells at 20 uM incubated for 12 and 24 hrs; type: functional, cell-based
In short: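 MCF-7 cells were exposed to 20 μM for 2, 4, 6, 8, 12 and 24 h. ATP was measured with a commercial kit, quantified against an ATP standard curve and expressed as % of the control group.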

[16] = test system: MCF7; assay: Reduction in hexokinase-2 protein expression in human MCF7 cells by SDS-PAGE and Western blotting method; type: functional, cell-based; settings: TDE = time-dependent effect
In short: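 MCF-7 cells were treated for 1, 3, 6, 12, 24 and 48 h and lysed in cold buffer. 50 μg protein was run on 10% SDS-PAGE and transferred to nitrocellulose. Membranes were probed with anti-HK2 primary antibody at 4 °C overnight, then HRP secondary for 1 h at room temperature, with ECL detection. α-Tubulin was the internal control.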

[17] = test system: A549; assay: Cytotoxicity against human A549 cells assessed as reduction in cell viability at 50 uM by MTS assay; type: functional, cell-based; in short: as §1
[18] = test system: CNE1-LMP1; assay: Cytotoxicity against human CNE1-LMP1 cells assessed as reduction in cell viability at 50 uM by MTS assay; type: functional, cell-based; in short: as §1
[19] = test system: A-375; assay: Cytotoxicity against human A375 cells assessed as reduction in cell viability at 50 uM by MTS assay; type: functional, cell-based; in short: as §1
[20] = test system: MCF7; assay: Cytotoxicity against human MCF7 cells assessed as reduction in cell viability at 50 uM by MTS assay; type: functional, cell-based; in short: as §1
[21] = test system: MGC; assay: Cytotoxicity against human MGC cells assessed as reduction in cell viability at 50 uM by MTS assay; type: functional, cell-based; in short: as §1
[22] = test system: ECa-109; assay: Cytotoxicity against human EC109 cells assessed as reduction in cell viability at 50 uM by MTS assay; type: functional, cell-based; in short: as §1
[23] = test system: PANC-1; assay: Cytotoxicity against human PANC1 cells assessed as reduction in cell viability at 50 uM by MTS assay; type: functional, cell-based; in short: as §1
[24] = test system: Hep 3B2; assay: Cytotoxicity against human Hep3B2 cells assessed as reduction in cell viability at 50 uM by MTS assay; type: functional, cell-based; in short: as §1
[25] = test system: HaCaT; assay: Cytotoxicity against human HaCaT cells assessed as reduction in cell viability at 50 uM by MTS assay; type: cell-based; in short: as §1
[26] = Cytotoxicity against mouse NIH/3T3 cells assessed as reduction in cell viability at 50 uM by MTS assay; type: cell-based; settings: nih3t3, 50 µM; in short: as §1

C=C1CCC(c2coc(/C=C(\C)C(N)=O)c2)CC1
14.7 µM: IC50 [5]
Non-toxic: Activity [13] | Activity [14]
4.2 nM/h: Activity [11]
> 50 µM: IC50 [1] | IC50 [2] | IC50 [3] | IC50 [6] | IC50 [7] | IC50 [9] | IC50 [10]
8.4 µM: IC50 [4]
> 50000 nM: IC50 [8]
active: inhibition [15] | inhibition [16] tde
0.5 nM/h: Activity [12]

C/C(=C\c1cc([C@H]2CC[C@@](O)(CO)CC2)co1)C(N)=O
Non-toxic: Activity [25] | Activity [26]
inactive: Activity [17] | Activity [18] | Activity [19] | Activity [20] | Activity [21] | Activity [22] | Activity [23] | Activity [24]

C=C1CCC(C2=C/C(=C/C(C)C(N)=O)OC2=O)CC1 (racemic)
Non-toxic: Activity [25] | Activity [26]
inactive: Activity [17] | Activity [18] | Activity [19] | Activity [20] | Activity [21] | Activity [22] | Activity [23] | Activity [24]

C=C1CCC(C2=C/C(=C\C(C)C(N)=O)OC2=O)CC1 (racemic)
inactive: Activity [17] | Activity [18] | Activity [19] | Activity [20] | Activity [21] | Activity [22] | Activity [23] | Activity [24]
Non-toxic: Activity [25] | Activity [26]

CC(/C=C1/C=C([C@H]2CC[C@@](O)(CO)CC2)C(=O)O1)C(N)=O (mixture of isomers)
Non-toxic: Activity [25] | Activity [26]
inactive: Activity [17] | Activity [18] | Activity [19] | Activity [20] | Activity [21] | Activity [22] | Activity [23] | Activity [24]

CC(=O)OC[C@]1(O)CC[C@H](C2=C/C(=C/C(C)C(N)=O)OC2=O)CC1 (mixture of isomers)
Non-toxic: Activity [25] | Activity [26]
inactive: Activity [17] | Activity [18] | Activity [19] | Activity [20] | Activity [21] | Activity [22] | Activity [23] | Activity [24]

CC(=O)O[C@H]1C(=O)[C@@]2(C)[C@H]([C@H](OC(=O)c3ccccc3)[C@]3(O)C[C@H](OC(=O)[C@H](O)[C@@H](NC(=O)c4ccccc4)c4ccccc4)C(C)=C1C3(C)C)[C@]1(OC(C)=O)CO[C@@H]1C[C@@H]2O [PACLITAXEL]
0.016 nM: IC50 [8]
0.0011 µM: IC50 [7]
0.0064 µM: IC50 [5]
0.14 µM: IC50 [6]
4.2 µM: IC50 [10]
0.0042 µM: IC50 [2]

Source: ChEMBL document CHEMBL3580581, “Bisabolane Sesquiterpenoids from the Plant Endophytic Fungus Paraconiothyrium brasiliense” (J Nat Prod, 2015)
